# Published values pooled from the literature.
# Lines come from different studies, so protocols differ.
# KIT A829P: Mast/stem cell growth factor receptor Kit (KIT, Homo sapiens, UniProt P10721, A829P)
# KIT D816H: Mast/stem cell growth factor receptor Kit (KIT, Homo sapiens, UniProt P10721, D816H)
# KIT V559D/V654A: Mast/stem cell growth factor receptor Kit (KIT, Homo sapiens, UniProt P10721, V559D/V654A)
# KIT L576P: Mast/stem cell growth factor receptor Kit (KIT, Homo sapiens, UniProt P10721, L576P)
# KIT: Mast/stem cell growth factor receptor Kit (KIT, Homo sapiens, UniProt P10721)
# KIT V559D: Mast/stem cell growth factor receptor Kit (KIT, Homo sapiens, UniProt P10721, V559D)
target,read-out,method,tested at,remaining binding [%],Compound
KIT A829P,binding,,1 µM,88,CN(c1nccc(-c2cnn3ncccc23)n1)C1CC1
KIT A829P,binding,competition with immobilised ligand,10 µM,27,c1cncc(-c2cccc(Nc3nccc(NC4CCCCC4)n3)c2)c1
KIT D816H,cell-free assay,competition with immobilised ligand,1 µM,51,CCS(=O)(=O)c1cc2cc(C[C@@](O)(CC(C)(C)c3ccc(F)cc3C(N)=O)C(F)(F)F)[nH]c2cn1
KIT V559D/V654A,binding,,1 µM,100,CN(C)c1nccc(-c2cnc3ncccn23)n1
KIT L576P,binding,competition with immobilised ligand,1 µM,1.4,O=C(c1ccc(Nc2ncc(Cl)c(-c3ccc(Cl)s3)n2)cc1)N1CCC(N2CCCC2)CC1
KIT A829P,cell-free assay,competition with immobilised ligand,0.1 µM,72,Cn1nc(C(=O)NCc2ccc(C(=O)O)cc2)cc1-c1ccc2[nH]ccc2c1
KIT D816H,binding,,1 µM,72,CN(C)c1ncc(F)c(-c2cnn3ncccc23)n1
KIT L576P,binding,competition with immobilised ligand,1 µM,100,O=C(Nc1c[nH]nc1C(=O)NC1CCNCC1)c1cc(F)cc(F)c1
KIT L576P,binding,,1 µM,67,C[C@H]1CCN(c2nccc(-c3cnn4ncccc34)n2)C1
"Mast/stem cell growth factor receptor Kit, autoinhibited (KIT, Homo sapiens, UniProt P10721)",binding,competition with immobilised ligand,1 µM,66,O=C(c1ccc(Nc2nccc(-c3cc4ccccc4s3)n2)cc1)N1CCC(N2CCCC2)CC1
KIT D816H,binding,competition with immobilised ligand,1 µM,100,C=CC(=O)N1CCC(C(=O)NCC(=O)N2CCN(c3nc(-c4cnc(N)nc4C(F)F)nc(N4CCOCC4)n3)CC2)CC1
KIT D816H,cell-free assay,competition with immobilised ligand,1 µM,68,O=C(O)[C@@H]1[C@@H](Cn2nnc3ccccc3c2=O)CC[C@H]1C(=O)c1ccc(OCCC2CCOCC2)cc1
KIT,binding,competition with immobilised ligand,1 µM,95,Nc1ncc2c(n1)-c1c([nH]c3ccc(C#CC4CC4)cc13)CCCC2
KIT V559D,cell-free assay,competition with immobilised ligand,1 µM,99,CO[C@H]1CC[C@H](CNc2ccc(S(=O)(=O)NC(=O)c3ccc(N4CCN(CC5=C(c6ccc(Cl)cc6)CC(C)(C)CC5)CC4)cc3Oc3cnc4[nH]ccc4c3)cc2[N+](=O)[O-])CC1
"Mast/stem cell growth factor receptor Kit (KIT, Homo sapiens, UniProt P10721, D816V)",binding,,1 µM,60,CN(C)c1nccc(-c2cnn3ncccc23)n1
KIT D816H,cell-free assay,competition with immobilised ligand,1 µM,100,CC(C)(O)c1cncc(-c2nc3ccc(F)cc3n2C2CC2)c1
KIT V559D/V654A,binding,,1 µM,74,F[C@@H]1CCN(c2nccc(-c3cnn4ncccc34)n2)C1
KIT D816H,cell-free assay,competition with immobilised ligand,1 µM,100,C[C@@H](c1cccc(C#N)c1)n1cc(Cl)cc(C(N)=O)c1=N
"Mast/stem cell growth factor receptor Kit (KIT, Homo sapiens, UniProt P10721, T670I/V559D)",binding,competition with immobilised ligand,1 µM,100,CNC(=O)[C@@H]1CC[C@@H](n2c(-c3ccc4cnccc4c3)nc3ccc(C(=O)NCc4cccc(C(N)=O)c4)cc32)C1
KIT D816H,cell-free assay,competition with immobilised ligand,1 µM,70,CNC(=O)Nc1ccc2c(c1)[C@@]1(CC2)OC(=O)N(CC(=O)N(Cc2ccc(F)cc2)[C@@H](C)C(F)(F)F)C1=O
KIT,binding,competition with immobilised ligand,1 µM,0.05,O=C(NCCCN1CCOCC1)c1ccc(Nc2ncc(Cl)c(-c3ccc(Cl)s3)n2)cc1
KIT D816H,cell-free assay,competition with immobilised ligand,0.1 µM,81.8,Cc1cc(C)c(-n2ccn3nc(-c4cccnc4)cc23)cc1NC(=O)c1cc(C#N)cc(S(F)(F)(F)(F)F)c1
KIT V559D,binding,,1 µM,87,N[C@H]1CCN(c2nccc(-c3cnn4ncccc34)n2)C1
KIT,binding,competition with immobilised ligand,10 µM,100,N#Cc1ccccc1CSc1nnc2c(n1)[nH]c1ccccc12
